Legend:
[1] = molecular target: T1, Phosphodiesterase 4 (Homo sapiens, UniProt P27815+Q08499+Q07343+Q08493); assay: Inhibition of PDE4 isolated from human U937 cells assessed as […] by LANCE assay; assay type: cell-free; conditions: u-937
[2] = molecular target: T1, Phosphodiesterase 4; assay: Inhibition of PDE4 activity in human PBMC assessed as inhibition of LPS-induced TNFalpha release after 18 hrs by ELISA
In short: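 Human PBMCs plated at 10^5 cells/well in RPMI 1640 without phenol red plus 10% FBS, at 37 °C, 5% CO2. Compound added at 10^-15 to 10^-6 M (final DMSO 0.2%), with E. coli LPS at 3 ng/mL final, for 18 h. TNFα in supernatant measured by paired-antibody ELISA. IC50 from four-parameter logistic nonlinear regression, reported with 95% confidence intervals.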

Row | Compound | IC50 [1] [nM] | IC50 [2] [nM]
1 | COc1ccc(C(=O)O[C@@H](Cc2c(Cl)c[n+]([O-])cc2Cl)c2ccc(OC(F)F)c(OCC3CC3)c2)cc1 | 0.14 | 0.47
2 | COc1ccc(C(=O)O[C@@H](Cc2c(Cl)c[n+]([O-])cc2Cl)c2ccc(OC(F)F)c(OCC3CC3)c2)c(NS(C)(=O)=O)c1 | 0.73 | > 60
3 | O=C(O[C@@H](Cc1c(Cl)c[n+]([O-])cc1Cl)c1ccc(OC(F)F)c(OCC2CC2)c1)c1ccc([N+](=O)[O-])c(OCC2CC2)c1 | 0.21 | 0.69
4 | CN(C)c1ccc(C(=O)O[C@@H](Cc2c(Cl)c[n+]([O-])cc2Cl)c2ccc(OC(F)F)c(OCC3CC3)c2)cc1OCC1CC1 | 0.31 | 0.63

Continued, values first:

Row | IC50 [1] [nM] | IC50 [2] [nM] | Compound
5 | 0.05 | 0.13 | CS(=O)(=O)Nc1ccc(C(=O)O[C@@H](Cc2c(Cl)c[n+]([O-])cc2Cl)c2ccc(OC(F)F)c(OCC3CC3)c2)cc1
6 | 0.05 | 0.3 | O=C(O[C@@H](Cc1c(Cl)c[n+]([O-])cc1Cl)c1ccc(OC(F)F)c(OCC2CC2)c1)c1ccc(C(=O)O)c(OCC2CC2)c1
7 | 0.03 | 0.96 | Cc1ccc(C(=O)O[C@@H](Cc2c(Cl)c[n+]([O-])cc2Cl)c2ccc(OC(F)F)c(OCC3CC3)c2)cc1NS(C)(=O)=O
